# M5 PAM – CHRM5 positive allosteric modulation | CHO-K1 hM5, Fluo-8 calcium, ACh EC20 PAM; 0% = ACh EC20, 100% = ACh EC100 | P08912 | hit rate 0.3% among 360,000 | activation, % at 3 µM;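 active means activation above the run cutoff, the mean activation of all test compounds plus 3 SD, cut at about 18% in these data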
# Target sequence (P08912 whole entry, looked up): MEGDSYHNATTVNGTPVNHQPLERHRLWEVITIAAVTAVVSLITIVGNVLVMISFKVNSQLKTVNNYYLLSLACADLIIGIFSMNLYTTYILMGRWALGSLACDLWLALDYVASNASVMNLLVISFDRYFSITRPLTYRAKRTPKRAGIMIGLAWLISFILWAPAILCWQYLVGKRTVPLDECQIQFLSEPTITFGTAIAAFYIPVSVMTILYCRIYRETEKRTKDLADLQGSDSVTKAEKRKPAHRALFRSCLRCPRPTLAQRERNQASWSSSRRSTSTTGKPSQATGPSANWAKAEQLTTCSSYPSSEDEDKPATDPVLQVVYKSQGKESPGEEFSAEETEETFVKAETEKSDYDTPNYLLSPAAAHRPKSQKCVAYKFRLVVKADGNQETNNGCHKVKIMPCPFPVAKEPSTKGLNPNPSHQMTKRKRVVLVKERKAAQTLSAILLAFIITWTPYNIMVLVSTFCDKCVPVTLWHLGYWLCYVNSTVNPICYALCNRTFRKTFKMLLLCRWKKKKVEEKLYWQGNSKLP
#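 Assay system: CHO-K1 hM5 cells. Also added: acetylcholine at EC20 concentration, added after compound. Dosing: 3 µM, single dose. Times: compound preincubation 140 s before EC20 acetylcholine addition. Signal: Fluo-8 calcium fluorescence. Measure: % activation relative to EC20 and EC100 ACh responses. Repeats: singlicate, one well per test compound.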
# CHRM4 antagonist – antagonists of human muscarinic M4 receptor (CHRM4) | P08173 | CHO-hM4 cells, ACh EC80, Fluo-8 calcium fluorescence | inhibition, % at 3 µM | hit rate 0.73% among 360,000 | AID 624125;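 active means inhibition above its plate's cutoff, the mean inhibition of sample wells plus 3 SD, cut at about 27% in these data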;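 further: 0% = acetylcholine EC80 with DMSO and 100% = DMSO without agonist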
# CHRM4 PAM – positive allosteric modulators of human muscarinic M4 receptor; activation, % at 3 µM; hit rate 0.4% among 360,000; CHO-K1 hM4/Gqi5, Fluo-8 calcium fluorescence, ACh EC20; 0% = ACh EC20, 100% = maximal ACh; P08173;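 active means activation above its plate's cutoff, the mean activation of sample wells plus 3 SD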
# M5 ag – agonists of human muscarinic M5 receptor (CHRM5); P08912; CHO-K1 hM5 cells, Fluo-8 calcium fluorescence; 0% DMSO wells, 100% maximal acetylcholine response; activation, % at 3 µM; hit rate 0.19% among 360,000;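 active means activation above the run's mean over test compounds plus 3 SD, cut at about 23% in these data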;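 further: signal is peak over basal fluorescence ratio across the kinetic read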
# CHRM5 antagonist – antagonists of human muscarinic M5 receptor (CHRM5). hit rate 0.59% among 360,000. inhibition, % at 3 µM. CHO-hM5 cells, Fluo-8 calcium fluorescence, ACh EC80. AID 624040;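 active means inhibition above a per-plate cutoff, the mean of that plate's test compounds plus 3 SD, cut at about 27% in these data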;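 further: 0% = acetylcholine EC80 with DMSO and 100% = DMSO without agonist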
# M4 ag – CHRM4 agonism in calcium assay; P08173; CHO-K1 hM4/Gqi5, Fluo-8 calcium fluorescence; vehicle 0%, full acetylcholine response 100%; activation, % at 3 µM; hit rate 0.14% among 360,000;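 active means activation above the run mean over all test wells plus 3 SD, cut at about 32% in these data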;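 further: peak over basal fluorescence ratio per well then scaled between controls; 0% = DMSO wells and 100% = acetylcholine at EC100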
# * = called active by the depositor. The list is not random: actives were taken first. Their share in the collection is about 1.9%.
SMILES,M5 PAM,CHRM4 antagonist,CHRM4 PAM,M5 ag,CHRM5 antagonist,M4 ag
Cc1c(NC(=O)c2cc(-c3cccs3)nc3ccccc23)c(=O)n(-c2ccccc2)n1C,-19.3,20.1,-11.9,4.3,27.1*,12.8
COc1ccc(-c2sc3cc4c(cc3c2C#Cc2ccc(N)cc2)OCO4)cc1,9.5,4.7,18.7,26.5*,3.3,1.6
O=C(CC[C@H]1O[C@@H](n2ccc(=O)[nH]c2=O)[C@H](O)[C@@H]1O)N1CCN(c2ccccn2)CC1,6.8,-16.0,20.8*,3.4,-5.8,1.3
Cc1ccc(NN2C(=O)C=C(c3ccc(Cl)cc3)C2=O)cc1,-2.5,70.4*,-13.6,10.1,22.8,9.1
COc1ccccc1CN1C[C@@H]2C[C@@H](c3ccc(Cl)cc3)N3CCC[C@@]23C1=O,0.2,19.0,-14.3,-9.7,1.9,0.7
Cc1ccc(NC(=O)CSc2nn(-c3ccccc3)c(=S)s2)cc1S(=O)(=O)N(C)C,-17.4,22.9,-12.4,0.8,29.7*,13.3
CCC(=O)Nc1ccc(NC(=S)NC(=O)/C=C/c2ccco2)cc1,-2.3,-9.4,7.2,-2.2,8.1,2.0
CN(C)c1ccc(NC(=O)CN2CCC(N3CCCCC3)CC2)cc1,23.6*,-16.6,6.7,-2.5,-0.3,0.7
CCCCC(=O)N1CCN(c2nc3ccc(Cl)cc3s2)CC1,-8.1,2.2,23.2*,0.4,4.9,14.6
CNC[C@@H]1Oc2cc(Br)ccc2S(=O)(=O)N([C@@H](C)CO)C[C@@H]1C,0.9,48.0*,-13.4,0.0,0.2,1.4
O=C(Cn1sc2ccccc2c1=O)N1CCN(C(=O)c2ccco2)CC1,1.6,11.8,-2.7,-1.8,6.1,1.2
CCn1nnnc1SCC(=O)NCc1cccs1,18.3*,3.1,0.3,-5.0,-2.9,0.2
CS(=O)(=O)NN1C(=O)c2ccccc2NC1c1cccs1 (stereo unspecified),0.3,-3.8,10.8,2.0,-11.8,3.3
CCCS(=O)(=O)NC(=O)C1(C)CCCN(C(=O)c2ccncc2)C1 (stereo unspecified),0.5,-6.3,6.6,1.2,2.8,0.0
COc1ccc(-c2c(-c3ccc(O)cc3O)n[nH]c2C(F)(F)F)cc1,11.5,21.1,5.2,2.3,-11.6,3.7
CC1CCN(S(=O)(=O)c2ccc(NC(=O)Cn3nnc(-c4ccccc4F)n3)cc2)CC1,-21.6,-3.4,-3.2,-3.2,31.4*,4.6
COc1cc(Br)cc(/C=N/NC(=O)Cc2ccc(C(F)(F)F)cc2[N+](=O)[O-])c1O,-9.2,-3.2,4.9,-0.1,2.8,0.8
OC(c1cccs1)(c1cccs1)C1C[N+]2(CF)CCC1CC2 (stereo unspecified),-14.8,68.5*,-40.3,-6.6,62.6*,1.2
O=C1CSC(=S)N1/N=C/c1cc(Br)c(O)c(Br)c1,-20.3,54.2*,-30.2,200.2*,48.0*,400.9*
O=C(Nc1ccccc1-c1ccccc1)NC1CC2CCCC(C1)N2Cc1ccc(F)cc1 (stereo unspecified),-19.6,58.4*,-22.9,-9.9,34.5*,0.8
CCOc1ccccc1NC(=O)c1cccc(N2C(=O)CCC2=O)c1,-4.6,-4.7,0.4,-3.7,0.5,1.2
CN1C(=O)/C(=C/c2ccc(OCc3ccc(F)cc3)cc2)N(C)C1=S,-0.8,0.1,-1.9,-0.6,-1.9,0.2
O=C(c1ccccc1)c1cc(Cl)ccc1N1C(=O)C=CC1=O,8.5,34.5*,-16.6,6.2,6.3,4.8
O=C(Nc1cc(S(=O)(=O)N2CCOCC2)ccc1O)c1ccc(NS(=O)(=O)c2ccc(Cl)s2)cc1,3.8,4.6,-4.6,0.6,-3.2,-0.8
COC(=O)[C@H](C)NC(=O)NCCC1=CCCCC1,-4.2,-3.6,-5.3,-1.4,9.6,0.3
